# Screening data deposited in PubChem BioAssay by several laboratories.
# PKD1 inh = inhibitors of human PKD1 kinase, biochemical, fluorescence polarization | PKD1 kinase fluorescence polarization assay | inhibition, % (concentration not given with the values) | hit rate 0.056% among 200,000
# GSH fluor = compound fluorescence on glutathione beads, profiling panel, artefact control, biophysical, 488/530 nm, flow cytometry | GSH beads flow cytometry, compound fluorescence 488/530 nm; stronger effect = higher value | fluorescence (KMESF) at 10 µM | hit rate 0.25% among 190,000 | AID 1776, 2009; in the data active = fluorescence above about 89;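 note: glutathione beads carrying GST-tagged Bcl family fusion proteins plus one bare bead set; values are compound well signal with DMSO vehicle wells as background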
# Avidin fluor = green autofluorescence of compounds with avidin beads – biophysical, 488/530 nm, flow cytometry, artefact control, profiling panel. hit rate 0.38% among 220,000. compound fluorescence 488/530 nm; stronger effect = higher value. fluorescence (KMESF) at 10 µM. AID 1775, 2009; in the data active = fluorescence above about 47
# L major viab = Leishmania major promastigote growth inhibition, primary screen | hit rate 9% among 200,000 | inhibition, % at 10 µM | Leishmania major promastigotes, resazurin fluorescence viability;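 note: promastigotes grown with compound for 44 hours at 28 °C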
# ABCG2 inh = ABCG2 efflux pump inhibitors, primary screen, multiplex with ABCB1, IgMXP3 cells, flow cytometry | inhibition, % at 6.6 µM | Broad substrate specificity ATP-binding cassette transporter ABCG2 (Homo sapiens), Q9UNQ0 | AID 1325, 2008 | hit rate 0.1% among 190,000 | JC-1 efflux;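 active = inhibition above 80%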;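 note: 0% = DMSO and 100% = nicardipine control wells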
#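 Read-out basis: Efflux inhibition in percent versus controls | Test system: ABCG2 IgMXP3 and barcoded ABCB1 CCRF-Adr cell mix | Quantity: 3 million cells/mL in well | Schedule: 10 min at 25 °C | Control set: Nicardipine as high control, DMSO as low control | Reagent: JC-1 as fluorescent efflux pump substrate | Signal: Flow cytometry of retained JC-1 fluorescence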
# ABCB1 inh = ABCB1 efflux pump inhibitors, primary screen, cell-based, multiplex, flow cytometry, ABCG2 counter-screen; AID 1326, 2008; inhibition, % at 6.6 µM; hit rate 0.067% among 190,000; CCRF-Adr cells, JC-1 efflux; in the data active = inhibition above about 40%;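 note: 0% = vehicle and 100% = reference inhibitor; higher value means more JC-1 retained so stronger ABCB1 efflux block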
# Target sequence (P08183 whole entry, looked up): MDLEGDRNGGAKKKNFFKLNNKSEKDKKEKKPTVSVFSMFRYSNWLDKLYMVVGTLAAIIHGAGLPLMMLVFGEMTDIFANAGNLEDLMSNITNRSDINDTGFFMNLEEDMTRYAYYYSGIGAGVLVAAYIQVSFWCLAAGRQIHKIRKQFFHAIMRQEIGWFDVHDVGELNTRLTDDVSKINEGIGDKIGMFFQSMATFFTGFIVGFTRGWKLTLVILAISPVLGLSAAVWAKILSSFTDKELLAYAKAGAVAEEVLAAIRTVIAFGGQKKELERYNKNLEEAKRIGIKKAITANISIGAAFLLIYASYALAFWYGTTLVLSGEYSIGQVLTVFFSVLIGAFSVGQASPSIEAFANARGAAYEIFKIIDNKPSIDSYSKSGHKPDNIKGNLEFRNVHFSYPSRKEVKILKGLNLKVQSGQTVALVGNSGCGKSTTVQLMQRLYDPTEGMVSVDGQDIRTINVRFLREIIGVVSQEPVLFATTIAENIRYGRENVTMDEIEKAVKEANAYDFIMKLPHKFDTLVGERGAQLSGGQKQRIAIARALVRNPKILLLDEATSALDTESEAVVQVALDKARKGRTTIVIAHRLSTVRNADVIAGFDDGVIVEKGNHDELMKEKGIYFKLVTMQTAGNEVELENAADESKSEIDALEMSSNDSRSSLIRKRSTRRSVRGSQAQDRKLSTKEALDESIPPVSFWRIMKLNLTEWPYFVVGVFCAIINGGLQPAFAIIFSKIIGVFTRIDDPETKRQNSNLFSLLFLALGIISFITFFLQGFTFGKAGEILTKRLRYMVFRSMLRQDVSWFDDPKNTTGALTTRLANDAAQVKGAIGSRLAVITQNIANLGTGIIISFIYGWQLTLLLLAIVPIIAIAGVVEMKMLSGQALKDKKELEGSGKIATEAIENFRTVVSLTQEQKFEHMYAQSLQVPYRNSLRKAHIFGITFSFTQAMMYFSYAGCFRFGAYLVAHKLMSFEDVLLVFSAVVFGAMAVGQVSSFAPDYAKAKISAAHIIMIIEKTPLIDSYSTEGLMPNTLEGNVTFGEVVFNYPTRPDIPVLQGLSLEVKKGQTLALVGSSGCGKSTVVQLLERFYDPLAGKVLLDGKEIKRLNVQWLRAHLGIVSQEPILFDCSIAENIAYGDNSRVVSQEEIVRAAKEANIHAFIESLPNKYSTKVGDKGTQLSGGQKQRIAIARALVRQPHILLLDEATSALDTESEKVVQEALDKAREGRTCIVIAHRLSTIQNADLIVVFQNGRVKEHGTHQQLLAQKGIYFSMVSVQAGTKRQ
# * marks the source's active call; other numbers are inactive results; · = not tested or not shown. Many of the other results were omitted from the sample, so hits are more common in it than they were. Cut-off read from the data, not from the text of the source, unless noted: active = inhibition above about 50%; inactive = the rest.
SMILES,PKD1 inh,GSH fluor,Avidin fluor,L major viab,ABCG2 inh,ABCB1 inh
Cc1nn(C)c(Oc2cccc(Cl)c2)c1C(=O)Nc1ccc(F)cc1,-9.5,33,9,7.8,11.2,1.4
O=C(CSc1nnc(-c2ccco2)o1)NC(=O)Cc1ccccc1,-3.3,23,8,-5.5,-0.2,-0.5
COc1ccccc1-c1nnc(Sc2nc([N+](=O)[O-])nn2C)o1,0.4,36,8,96.8*,1.2,0.6
CCOC(=O)/C(C#N)=C/c1ccc(OCC(=O)Nc2ccc(OC)cc2)c(OC)c1,-0.2,13,39,-2.7,1.6,0.5
CCCn1nnnc1NC(=O)c1cc(Cl)ccc1Cl,-4.7,11,10,-1.9,8.6,0.6
CCS(=O)(=O)Nc1ccc(C(=O)c2ccccc2)cc1,-2.3,14,22,-3.4,0.8,0.2
O=[N+]([O-])c1ccn(-c2nc(-c3ccccc3)cc(C(F)(F)F)n2)n1,-0.6,13,15,79.2*,52.9,1.3
CN(C(=O)Nc1ccccc1)C1CCCCC1,·,·,10,·,·,·
C=CCn1c(=NC(=O)C2CCCCC2)sc2cc(NC(C)=O)ccc21,-8.9,27,8,79.5*,3.2,1.2
COc1cc(CN2CC(C)OC(C)C2)cc(OC)c1 (configuration not stated),0.1,·,·,-3.8,·,·
CN(Cc1ccccc1)c1nc2c(c(=O)[nH]c(=O)n2C)n1CCOc1ccccc1,-3.4,46,4,55.1*,3.3,1.1
CC(C)Cc1nc2oc3c(NCCCN4CCOCC4)ncnc3c2c2c1CCC2,-8.8,19,29,58.3*,1.0,1.2
COCc1cc(CN2CCCC2)c(O)c2ncccc12,-10.7,14,66*,100.5*,1.2,0.0
Cc1ccc(NC(=O)c2ccc(Cl)c(N3C(=O)C=CC3=O)c2)cc1,8.9,11,7,0.6,0.7,0.1
COc1cccc(Cn2cccc(NC(=O)NC3CCCCC3)c2=O)c1,11.2,12,10,99.0*,-4.2,-6.7
Cc1ccc(CNC(=O)COC(=O)c2cnc(C)cn2)cc1,-1.9,16,9,-4.8,1.3,-0.1
Cc1cc(C)c(S(=O)(=O)N2CCOC2CNC(=O)C(=O)NCc2cccnc2)c(C)c1 (configuration not stated),-4.6,17,7,-4.7,3.5,1.2
COc1cccc(OC)c1CN1CCCC(C(=O)c2ccccc2SC)C1 (configuration not stated),1.9,16,13,64.6*,0.0,0.3
CCc1cccc(NC(=O)CCCCCC2NC(=O)NC2C)c1 (configuration not stated),12.3,10,2,-6.4,0.9,0.5
Cc1ccc(S(=O)(=O)N/N=C/c2ccc(C(=O)O)cc2)cc1,-0.6,11,34,-0.9,0.4,0.3
Cc1cc(C)n2nc(N)c(N=Nc3ccc(Cl)cc3)c2n1,-5.5,6,4,-5.7,-5.4,-1.2
CC(Sc1ncnc2ccccc12)C(=O)Nc1ccc2c(c1)OCO2 (configuration not stated),9.1,15,·,80.4*,0.0,0.0
COc1ccc(C2C(C#N)=C(C)NC(C)=C2C(=O)OC(C)C)c(OC)c1 (configuration not stated),3.1,14,12,29.1,1.2,0.6
CC(C)NC(=O)Cn1c(SCC(=O)N2c3ccccc3CC2C)nc2ccccc21 (configuration not stated),1.5,29,22,13.0,4.8,2.8
Cc1ccc2cc3cc(C(=O)NCc4ccc5c(c4)OCO5)oc3nc2c1,8.2,25,12,-0.8,29.8,0.6
SMILES,PKD1 inh,GSH fluor,Avidin fluor,L major viab,ABCG2 inh,ABCB1 inh
Cc1ccsc1C(=O)OCC(=O)NCc1ccc2c(c1)OCO2,-10.9,261*,7,-5.3,1.3,0.5
Cc1cncn1CCc1nc2c3ccccc3nc(SCC(=O)Nc3cccc(Cl)c3)n2n1,2.2,6,2,100.4*,4.6,1.2
O=C(CSc1nnc2c(n1)[nH]c1ccccc12)Nc1ccc(S(=O)(=O)Nc2ncccn2)cc1,-7.6,56,10,-0.9,0.5,0.0
COc1cc(OC)c(OC)cc1CN1CCN(Cc2ccc(SC)cc2)CC1,-6.9,15,9,94.5*,0.5,1.1
CC1=Nc2nc(N3CCCCC3)c(C#N)c3c4c(nc(c23)N1)N(c1ccc(C(C)C)cc1)C(=O)C4,-11.4,4,12,58.7*,-7.6,-1.2
O=C(O)CC1S/C(=N/N=C/c2ccc(-c3ccc(Cl)cc3[N+](=O)[O-])o2)NC1=O (configuration not stated),7.1,16,2,99.4*,·,·
CCn1c(=O)c([N+](=O)[O-])c(N2CCN(Cc3ccc4c(c3)OCO4)CC2)c2ccccc21,·,·,6,·,·,·
NNC(=O)Nc1cccc(C(F)(F)F)c1,-4.7,12,3,-1.9,0.1,0.3
CC(C)(CO)NC(=S)NCc1ccco1,·,·,3,·,·,·
O=C(Oc1c(CN2CCOCC2)cc(Cl)c2cccnc12)c1ccc(F)cc1,4.6,38,17,100.3*,1.0,0.7
CC(C)c1ccc(/C=C/C(=O)n2nnc3ccccc32)cc1,-6.3,17,26,10.3,-0.1,-0.1
COC(=O)c1ccc(CNC(=O)c2ccc(COc3ccccc3)cc2)cc1,-7.9,3,12,68.8*,16.0,0.3
CCOC(=O)c1c(CN2CCN(C)CC2)n(C)c2cc(Br)c(OC)cc12,-11.5,35,14,100.3*,12.5,1.4
Clc1cccc(N/N=C/c2ccc(N3CCOCC3)cc2)c1,0.0,9,10,82.9*,-1.0,-0.6
COc1cccc(-c2csc(N3CCN(C(=S)Nc4cccc(Cl)c4)CC3)n2)c1,-6.1,23,10,32.8,3.0,0.5
Cc1ccc(-n2c3c(c(=O)[nH]c2=O)C(NS(=O)(=O)c2ccc(C)cc2)(C(F)(F)F)C(=O)N3)cc1 (configuration not stated),-7.8,15,17,-5.3,-2.1,1.3
OC1CCCN(Cc2ccc3c(c2)Cc2ccccc2-3)C1 (configuration not stated),2.0,30,11,72.8*,1.6,0.2
COc1ccc(-c2c(C(F)(F)F)nn(C)c2NC(=O)CSCC(=O)O)cc1,·,·,7,·,·,·
Cc1cccc(NC(=O)c2nc[nH]c2C(=O)Nc2ccccc2[N+](=O)[O-])c1,-15.4,9,12,56.9*,-3.9,-1.0
Cc1ccc(CN2CCN(Cc3ccc(-n4cccn4)cc3)CC2CCO)cc1 (configuration not stated),-4.6,10,10,61.7*,0.0,0.9
CCCCOc1c(Cl)cc(CNC(C)(C)CO)cc1OCC,4.3,15,16,41.6,19.2,0.7
